{"data": "Published values gathered from unrelated publications", "target": "Non-receptor tyrosine-protein kinase TNK1 (TNK1, Homo sapiens, UniProt Q13470)", "Sequence (Q13470 1-666, as in one of the studies)": "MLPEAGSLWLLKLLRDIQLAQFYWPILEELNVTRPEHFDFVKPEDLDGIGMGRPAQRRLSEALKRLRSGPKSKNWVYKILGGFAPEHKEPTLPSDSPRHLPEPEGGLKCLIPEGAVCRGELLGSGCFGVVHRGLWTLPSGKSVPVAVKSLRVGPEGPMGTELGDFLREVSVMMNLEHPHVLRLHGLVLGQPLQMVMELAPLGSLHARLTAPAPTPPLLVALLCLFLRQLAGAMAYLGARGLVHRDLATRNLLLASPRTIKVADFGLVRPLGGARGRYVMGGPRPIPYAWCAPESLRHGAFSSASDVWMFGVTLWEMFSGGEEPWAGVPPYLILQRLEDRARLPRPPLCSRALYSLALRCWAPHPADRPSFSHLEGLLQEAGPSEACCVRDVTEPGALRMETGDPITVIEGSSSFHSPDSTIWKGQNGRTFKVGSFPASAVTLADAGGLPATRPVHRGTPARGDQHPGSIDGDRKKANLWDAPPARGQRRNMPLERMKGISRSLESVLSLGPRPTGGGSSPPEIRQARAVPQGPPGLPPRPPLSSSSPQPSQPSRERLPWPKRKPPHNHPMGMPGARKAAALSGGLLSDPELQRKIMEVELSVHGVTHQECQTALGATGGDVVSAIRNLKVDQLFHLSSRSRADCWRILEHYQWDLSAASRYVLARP", "note": "Compare with care: the assays were run in different laboratories."}
{"Compound": "F[C@@H]1CCN(c2nccc(-c3cnn4ncccc34)n2)C1", "read-out": "binding", "tested at": "1 µM", "remaining binding [%]": 87}
{"Compound": "Cc1noc([C@H]2C[C@@H](c3ccc(C(F)(F)F)cc3)CN(C(=O)N3CCS(=O)(=O)C3)C2)n1", "read-out": "cell-free assay", "technique": "competition with immobilised ligand", "tested at": "1 µM", "remaining binding [%]": 100}
{"Compound": "Nc1ncc2c(n1)-c1c([nH]c3ccc(C#CC4CC4)cc13)CCCC2", "read-out": "binding", "technique": "competition with immobilised ligand", "tested at": "1 µM", "remaining binding [%]": 100}
{"Compound": "COc1cc(-c2cn(C3CCc4c(F)cccc4N(CC(F)(F)F)C3=O)nn2)ccc1-n1cnc(C)c1 (stereo not shown)", "read-out": "cell-free assay", "technique": "competition with immobilised ligand", "tested at": "1 µM", "remaining binding [%]": 100}
{"Compound": "C[C@@H]1CCN(c2nccc(-c3cnn4ncccc34)n2)C1", "read-out": "binding", "tested at": "1 µM", "remaining binding [%]": 100}
{"Compound": "c1cncc(-c2cccc(Nc3nccc(NC4CCCCC4)n3)c2)c1", "read-out": "binding", "technique": "competition with immobilised ligand", "tested at": "10 µM", "remaining binding [%]": 40}
{"Compound": "CNC(=O)[C@@H]1CC[C@@H](n2c(-c3ccc4cnccc4c3)nc3ccc(C(=O)NCc4cccc(C(N)=O)c4)cc32)C1", "read-out": "binding", "technique": "competition with immobilised ligand", "tested at": "1 µM", "remaining binding [%]": 97}
{"Compound": "O=C(c1ccc(Nc2ncc(Cl)c(-c3cc4ccccc4s3)n2)cc1)N1CCC(N2CCCC2)CC1", "read-out": "binding", "technique": "competition with immobilised ligand", "tested at": "1 µM", "remaining binding [%]": 15}
{"Compound": "O=C(NCC1CCOCC1)c1n[nH]cc1NC(=O)c1c(F)cccc1F", "read-out": "binding", "technique": "competition with immobilised ligand", "tested at": "1 µM", "remaining binding [%]": 98}
{"Compound": "Cc1c(C(=O)O)cc(-c2ccc(C3CCNCC3)cc2)c2ccc(-c3ccc(C(F)(F)F)cc3)cc12", "read-out": "binding", "technique": "competition with immobilised ligand", "tested at": "1 µM", "remaining binding [%]": 100}
{"Compound": "O=C(NCCCN1CCOCC1)c1ccc(Nc2nccc(-c3cc4ccccc4s3)n2)cc1", "read-out": "binding", "technique": "competition with immobilised ligand", "tested at": "1 µM", "remaining binding [%]": 41}
{"Compound": "Cn1cc(Cl)c2c(Oc3c(F)cc(Nc4cc(Cl)nc(N)n4)cc3F)ccnc21", "read-out": "cell-free assay", "technique": "competition with immobilised ligand", "tested at": "0.1 µM", "remaining binding [%]": 100}
{"Compound": "FC(F)(F)Oc1cccc(-c2cnc3ccc(-c4ccncc4)nn23)c1", "read-out": "binding", "technique": "competition with immobilised ligand", "tested at": "5 µM", "remaining binding [%]": 88}
{"Compound": "c1cnn2ncc(-c3ccnc(N4CCC45COC5)n3)c2c1", "read-out": "binding", "tested at": "1 µM", "remaining binding [%]": 100}
{"Compound": "C=CC(=O)N1CCC(C(=O)NCC(=O)N2CCN(c3nc(-c4cnc(N)nc4C(F)F)nc(N4CCOCC4)n3)CC2)CC1", "read-out": "binding", "technique": "competition with immobilised ligand", "tested at": "1 µM", "remaining binding [%]": 83}
{"Compound": "CN(CCCC(F)(F)F)c1nccc(-c2cnn3ncccc23)n1", "read-out": "binding", "tested at": "1 µM", "remaining binding [%]": 83}
{"Compound": "CNC(=O)Nc1ccc2c(c1)CC[C@@]21OC(=O)N(CC(=O)N(Cc2ccc(F)cc2)[C@@H](C)C(F)(F)F)C1=O", "read-out": "cell-free assay", "technique": "competition with immobilised ligand", "tested at": "1 µM", "remaining binding [%]": 86}
{"Compound": "N[C@@H]1CCN(c2nccc(-c3cnn4ncccc34)n2)C1", "read-out": "binding", "tested at": "1 µM", "remaining binding [%]": 100}
{"Compound": "Cc1c[nH]c2nccc(Oc3c(F)cc(Nc4cc(Cl)nc(N)n4)cc3F)c12", "read-out": "cell-free assay", "technique": "competition with immobilised ligand", "tested at": "0.1 µM", "remaining binding [%]": 100}
{"Compound": "Cc1cnn2ncc(-c3ccnc(N(C)C)n3)c2c1", "read-out": "binding", "tested at": "1 µM", "remaining binding [%]": 98}
{"Compound": "CC(C)CC(=O)N1CCc2nc(-c3ccc(Br)cc3)nc(N(C)Cc3ccccc3)c2C1", "read-out": "cell-free assay", "technique": "competition with immobilised ligand", "tested at": "0.1 µM", "remaining binding [%]": 100}
{"Compound": "O=C(NCCCN1CCOCC1)c1ccc(Nc2ncc(Cl)c(-c3ccc(Cl)s3)n2)cc1", "read-out": "binding", "technique": "competition with immobilised ligand", "tested at": "1 µM", "remaining binding [%]": 36}
